From ChEMBL document CHEMBL3580644, “Synthesis of piperlongumine analogues and discovery of nuclear factor erythroid 2-related factor 2 (Nrf2) activators as potential neuroprotective agents” (J Med Chem, 2015)
Active and inactive are the calls of the source. The rule behind the calls is not given here.

Experiments:
PC-12 [1] = experiment: Induction of antioxidant genes expression in rat PC12 cells assessed as increase in Trx1 mRNA level at 20 uM incubated for 3 hrs by qRT-PCR method; assay type: functional, cell-based
Outline: (§1)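 PC12 cells, 1×10^6 per 60-mm dish, 1 day, then 20 μM compound for 0, 3, 6 and 12 h; total RNA isolated, quantified by 260/280 absorbance; mRNA by real-time RT-PCR normalized to GAPDH; mean ± SD of three independent experiments versus 0 h.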

[2] = Cytotoxicity against rat PC12 cells assessed as reduction in cell viability at 20 uM to 100 uM incubated for 24 hrs by MTT assay; assay type: cell-based; details: pc-12, 24 h
PC-12 [3] = experiment: Cytoprotection activity against 6-OHDA-induced oxidative stress in rat PC12 cells assessed as GSH level at pre-incubated for 24 hrs before 6-OHDA exposure for 12 hrs; assay type: functional, cell-based
Outline: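 Total glutathione: cells extracted in KPE buffer (0.1% Triton X-100, 0.6% sulfosalicylic acid, 5 mM EDTA, 0.1 M PBS pH 7.5), sonicated on ice, centrifuged 3000 g 4 min at 4 °C; supernatant assayed enzymatically. PC12 cells 1×10^6 in 60-mm dishes, compound 24 h; stress lines add 500 μM H2O2 or 200 μM 6-OHDA 12 h.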

PC-12 [4] = experiment: Induction of antioxidant genes expression in rat PC12 cells assessed as increase in NQO1 mRNA level at 20 uM incubated for 6 hrs by qRT-PCR method; assay type: functional, cell-based; outline: as §1
PC-12 [5] = experiment: Cytoprotection activity against 6-OHDA-induced cytotoxicity in rat PC12 cells assessed as cell viability at 20 uM pre-incubated for 24 hrs before 6-OHDA exposure for 12 hrs by MTT assay; assay type: functional, cell-based
PC-12 [6] = experiment: Cytoprotection activity against 6-OHDA-induced oxidative stress in rat PC12 cells assessed as Trx activity at pre-incubated for 24 hrs before 6-OHDA exposure for 12 hrs by recombinant rat TrxR1 based assay; assay type: functional, cell-based
Outline: (§2)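 Cellular Trx activity: extract with 20 μg protein incubated 30 min at 37 °C in 100 mM Tris-HCl pH 7.4 with 0.3 mM insulin, 660 μM NADPH, 3 mM EDTA, 60 nM recombinant rat TrxR1; stopped with 1 mM DTNB in 6 M guanidine-HCl pH 8.0; A412 minus TrxR-free blank; % of DMSO control.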

PC-12 [7] = experiment: Cytoprotection activity against H2O2-induced cytotoxicity in rat PC12 cells assessed as cell viability at 10 and 20 uM pre-incubated for 24 hrs before H2O2 exposure for 12 hrs in presence of shNrf2 by MTT assay; assay type: functional, cell-based
PC-12 [8] = experiment: Cytoprotection activity against H2O2-induced cytotoxicity in rat PC12 cells assessed as cell viability at 10 and 20 uM pre-incubated for 24 hrs before H2O2 exposure for 12 hrs in presence of non-trageting shRNA by MTT assay; assay type: functional, cell-based
PC-12 [9] = experiment: Cytoprotection activity against H2O2-induced oxidative stress in rat PC12 cells assessed as TrxR1 activity at pre-incubated for 24 hrs before H2O2 exposure for 12 hrs by Escherichia coli Trx based assay; assay type: functional, cell-based
Outline: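 Cellular TrxR activity: extract with 20 μg protein incubated 30 min at 37 °C in 100 mM Tris-HCl pH 7.4 containing 0.3 mM insulin, 660 μM NADPH, 3 mM EDTA, 4 μM E. coli Trx; stopped with 1 mM DTNB in 6 M guanidine-HCl pH 8.0; A412 minus Trx-free blank; % of DMSO control.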

PC-12 [10] = experiment: Cytoprotection activity against H2O2-induced oxidative stress in rat PC12 cells assessed as Trx activity at pre-incubated for 24 hrs before H2O2 exposure for 12 hrs by recombinant rat TrxR1 based assay; assay type: functional, cell-based; outline: as §2
PC-12 [11] = experiment: Cytoprotection activity against H2O2-induced cytotoxicity in rat PC12 cells assessed as cell viability at 20 uM pre-incubated for 24 hrs before H2O2 exposure for 12 hrs by MTT assay; assay type: functional, cell-based
PC-12 [12] = experiment: Induction of total Nrf2 protein expression in rat PC12 cells at 20 uM incubated for 2 to 8 hrs by Western blotting method; assay type: functional, cell-based
Outline: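 Seeded at 1×10^6 cells per 60-mm dish for 24 h, PC12 cells were treated with 20 μM compound for 0, 2, 4 and 8 h. Whole-cell, cytosolic and nuclear protein extracts were then prepared and Nrf2 probed by Western blot.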

PC-12 [13] = experiment: Cytoprotection activity against 6-OHDA-induced oxidative stress in rat PC12 cells assessed as NQO1 activity at pre-incubated for 24 hrs before 6-OHDA exposure for 12 hrs by DCPIP dye reduction based spectrophotometry; assay type: functional, cell-based
Outline: (§3)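 NQO1: PC12 lysate in RIPA buffer, 5 μg protein into 20 mM Tris-HCl pH 7.4, 200 μM NADH, 40 μM DCPIP; A600 decrease read every 8 s for 2 min at room temperature ± 20 μM dicoumarol; dicoumarol-inhibitable rate used, expressed as % of DMSO control. Cells pretreated 24 h; stress lines then 500 μM H2O2 or 200 μM 6-OHDA 12 h.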

PC-12 [14] = experiment: Cytoprotection activity against H2O2-induced oxidative stress in rat PC12 cells assessed as NQO1 activity at pre-incubated for 24 hrs before H2O2 exposure for 12 hrs by DCPIP dye reduction based spectrophotometry; assay type: functional, cell-based; outline: as §3
[15] = biological target: T1, Nuclear factor erythroid 2-related factor 2 (Rattus norvegicus) (UniProt O54968); experiment: Induction of Nrf2-mediated antioxidant genes expression in rat PC12 cells assessed as increase in Trx1 protein expression at 10 and 20 uM incubated for 20 hrs by Western blotting method; assay type: cell-based; details: PC-12
T1 sequence (whole entry): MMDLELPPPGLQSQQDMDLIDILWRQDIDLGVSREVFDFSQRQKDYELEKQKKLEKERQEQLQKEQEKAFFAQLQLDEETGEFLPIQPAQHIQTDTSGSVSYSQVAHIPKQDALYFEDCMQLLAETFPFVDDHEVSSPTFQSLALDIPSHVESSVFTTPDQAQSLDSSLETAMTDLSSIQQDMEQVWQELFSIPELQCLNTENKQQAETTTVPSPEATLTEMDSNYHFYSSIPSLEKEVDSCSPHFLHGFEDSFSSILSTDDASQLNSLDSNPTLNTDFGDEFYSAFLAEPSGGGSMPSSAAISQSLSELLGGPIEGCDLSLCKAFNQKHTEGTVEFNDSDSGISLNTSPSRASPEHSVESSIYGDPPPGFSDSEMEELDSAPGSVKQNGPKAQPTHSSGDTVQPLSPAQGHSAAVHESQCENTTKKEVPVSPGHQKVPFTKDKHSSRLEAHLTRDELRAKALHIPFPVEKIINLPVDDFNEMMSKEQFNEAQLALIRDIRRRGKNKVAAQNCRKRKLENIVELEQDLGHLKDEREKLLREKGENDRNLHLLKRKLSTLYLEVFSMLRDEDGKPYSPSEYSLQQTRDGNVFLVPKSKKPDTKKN

PC-12 [16] = experiment: Cytoprotection activity against 6-OHDA-induced cytotoxicity in rat PC12 cells assessed as cell viability at 10 and 20 uM pre-incubated for 24 hrs before 6-OHDA exposure for 12 hrs by LDH release assay; assay type: functional, cell-based
PC-12 [17] = experiment: Induction of antioxidant genes expression in rat PC12 cells assessed as increase in GCLM mRNA level at 20 uM incubated for 6 hrs by qRT-PCR method; assay type: functional, cell-based; outline: as §1

Activity [15]	Compound	Activity (PC-12 [1])	Activity [2]	Activity (PC-12 [3])	Activity (PC-12 [4])	Activity (PC-12 [5])	Activity (PC-12 [6])	Activity (PC-12 [7])	Activity (PC-12 [8])	Activity (PC-12 [9])	Activity (PC-12 [10])	Activity (PC-12 [11])	Activity (PC-12 [12])	Activity (PC-12 [13])	Activity (PC-12 [14])	Activity (PC-12 [16])	Activity (PC-12 [17])
Active	COc1cc(/C=C/C(=O)N2CCCCC2=O)cc(OC)c1OC	Active	Non-toxic	Active	Active	Active	Active	inactive	Active	Active	Active	Active	Active	Active	Active	Active	Active
Active	COc1ccc(/C=C/C(=O)N2CCCC2=O)cc1	Active	Non-toxic	Active	Active	Active	Active	inactive	Active	Active	Active	Active	Active	Active	Active	Active	Active
